Assay results reported in ChEMBL document CHEMBL2390822, “Bioactive terpenoids from the fruits of Aphanamixis grandifolia” (J Nat Prod, 2013).
Active and inactive are the calls of the source. No cut-off for these calls is given here.

Tests used:
[1] = system: P388; assay: Cytotoxicity against mouse P388 cells; type: functional; details: read-out: ED50 (the source's name)
[2] = system: Caenorhabditis elegans; assay: Insecticidal activity against fourth-instar larva of Caenorhabditis elegans assessed as mortality after 5 days; type: functional, organism-based
[3] = system: Plutella xylostella; assay: Insecticidal activity against Plutella xylostella infected in cabbage leaves assessed as mortality after 5 days by leaf-disc method; type: functional, organism-based
[4] = system: Sitobion avenae; assay: Insecticidal activity against second-instar larva of Sitobion avenae infected in cabbage leaves assessed as mortality after 5 days by leaf-disc method; type: functional
[5] = system: Diabrotica balteata; assay: Insecticidal activity against Diabrotica balteata infected in cabbage leaves assessed as mortality after 5 days by leaf-disc method; type: functional
[6] = system: SMMC-7721; assay: Cytotoxicity against human SMMC7721 cells after 72 hrs by MTT assay; type: functional, cell-based
Summary of the method: (§1)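 Human tumour cell panel (HL-60, Bel7402, HepG2, SMMC-7721) with doxorubicin as the positive control.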

[7] = system: HepG2; assay: Cytotoxicity against human HepG2 cells after 72 hrs by MTT assay; type: functional, cell-based; summary of the method: as §1

Compound	Activity [4]	Activity [5]	further results
CCC(C)C(=O)OC1OC[C@@]23[C@H]4C(=O)[C@H](O)[C@@]5(C)[C@H](c6ccoc6)C[C@H]6O[C@]65[C@]4(C)[C@H](O)C[C@H]2[C@]1(C)[C@H](OC(C)=O)[C@H](O)[C@@H]3OC(C)=O (some centres not stated) [APHANASTATIN]			EC50 [1]: < 0.065 µg/mL
CC1(C)OC(=O)C=C[C@]2(C)[C@H]3[C@@H](O)[C@H](O)[C@@]4(C)[C@H](c5ccoc5)C[C@@H](O)[C@]45O[C@H](C[C@@H]12)[C@]35C	Active	Active	Activity [2]: Active; Activity [3]: Active
CC(=O)O[C@H]1CC(=O)OC(C)(C)[C@@H]2C[C@@H](O)[C@]3(C)[C@H]([C@@H](O)[C@H](OC(=O)c4cccnc4)[C@@]4(C)[C@H](c5ccoc5)C[C@H]5O[C@@]534)[C@@]12C	Active	Active	
COC(=O)N(C(=O)N1CO[C@@]2(C(=O)OC)Cc3cc(Cl)ccc3C2=N1)c1ccc(OC(F)(F)F)cc1	Active		
CN1COCN(Cc2cnc(Cl)s2)/C1=N\[N+](=O)[O-]	Active		
CC(=O)O[C@@H]1C[C@H](O)[C@@]23CO[C@H](O)[C@]1(C)[C@@H]2C[C@@H](O)[C@]1(C)[C@@H]3C(=O)C[C@@]2(C)[C@H](c3ccoc3)C[C@H]3O[C@]312 [AMOORASTATIN]			EC50 [1]: < 0.065 µg/mL
CC1(C)OC(=O)C=C[C@]2(C)[C@H]3[C@@H](O)[C@H](O)[C@]4(C)[C@@H](C(=O)C[C@H]4c4ccoc4)[C@]3(C)[C@H](O)C[C@@H]12	Active	Active	Activity [2]: Active; Activity [3]: Active
COc1cccc2c1C(=O)c1c(O)c3c(c(O)c1C2=O)C[C@@](O)(C(=O)CO)C[C@@H]3O[C@H]1C[C@H](N)[C@H](O)[C@H](C)O1			Activity [6]: Active; Activity [7]: Active
CC(=O)O[C@H]1CC(=O)OC(C)(C)[C@@H]2C[C@@H](OC(C)=O)[C@]3(C)[C@H]([C@@H](O)[C@H](O)[C@@]4(C)[C@H](c5ccoc5)C[C@H]5O[C@@]534)[C@@]12C		Active	
